Like-named read-outs stand apart in the source and are kept apart here.
What was measured:
[1] = format: in vivo; conditions: mouse, 10 mg/kg
Outline: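 Dosing was 10 mg/kg, s.c. or i.p. by compound, with sparse sampling of plasma and brain. Total drug measured by LC-MS/MS was multiplied by fraction unbound to give free concentrations. Fraction unbound came from 5 μM compound incubated in mouse plasma or brain homogenate by rapid equilibrium dialysis. Parameters were derived by noncompartmental analysis, with terminal half-life by best fit.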

[2] = Fraction unbound by rapid equilibrium dialysis; format: in vitro ADME; conditions: mouse
[3] = system: narcoleptic male orexin/tTA; TetO-DTA mice; assay: EEG/EMG sleep/wake and cataplexy scoring after dosing before dark onset; format: in vivo, mouse; conditions: for Latency to REM sleep / Latency to NREM sleep: vs vehicle; for Wake bout duration, treatment effect: 6-h recording; for REM/NREM ratio: entire 6-h recording; for Wake bout duration: first post-dosing hour (ZT13); for Compensatory NREM sleep after increased wakefulness: hours after the first post-dosing hour
Outline: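 Crossover in telemetered male DTA mice (n = 7) given 1, 3 or 10 mg/kg s.c. or i.p., or the matching vehicle, 15 min before ZT12, ≥3 d between doses. EEG/EMG were scored for 6 h as hourly and cumulative time per state and as bouts. NREM latency ran from dosing to the first 6 consecutive NREM epochs; REM latency to the first 3 REM epochs. Analysis used 1-way ANOVA or 2-way RM ANOVA (treatment × time), with Holm-Sidak vs vehicle.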

[4] = system: narcoleptic male orexin/tTA; TetO-DTA mice; assay: EEG spectral power analysis; format: in vivo, mouse
Outline: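 Male orexin/tTA;TetO-DTA mice (n = 7) with subcutaneous EEG/EMG telemeters received vehicle or 1, 3 or 10 mg/kg (s.c. or i.p. by compound, 10 mL/kg) 15 min before light offset at ZT12. Design was repeated measures in balanced order, ≥3 d apart. Normalized EEG spectra were taken in 0.122 Hz bins and bands: delta 0.5–4, theta 4–9, alpha 9–12, beta 12–30, low gamma 30–60, high gamma 60–100 Hz. Each state needed ≥3 animals. Analysis was 2-way RM ANOVA with Holm-Sidak.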

[5] = system: narcoleptic male orexin/tTA; TetO-DTA mice; assay: Gross motor activity, running wheel activity and subcutaneous temperature; format: in vivo, mouse; conditions: for Number of running bouts: ZT13
Outline: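 Gross motor activity came from the implanted subcutaneous telemeter, alongside home-cage running-wheel activity and bouts and subcutaneous temperature, analysed per ZT hour after dosing. Male DTA mice (n = 7), adapted ≥2 weeks to wheels, handling and dosing, received vehicle or 1, 3 or 10 mg/kg s.c. or i.p. 15 min before ZT12 in repeated-measures order. Analysis was 2-way RM ANOVA (treatment × time) with Holm-Sidak.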

[6] = system: healthy sleep-deprived adults; conditions: Phase 1; ref Evans et al., 2019; cited from earlier work
wild-type mice = conditions: subcutaneous; ref Yukitake et al., 2019; cited from earlier work
[7] = system: narcoleptic OX2R knockout (KO) mice; conditions: subcutaneous; ref Yukitake et al., 2019; cited from earlier work
[8] = system: Hcrt peptide-deficient and Hcrt neuron-ablated mice; conditions: ref Irukayama-Tomobe et al., 2017; cited from earlier work
[9] = system: Hcrt receptor-deficient mice; conditions: ref Irukayama-Tomobe et al., 2017; cited from earlier work
[10] = system: Hcrt-deficient, Hcrt neuron-ablated and wild-type mice; conditions: peripheral administration; ref Irukayama-Tomobe et al., 2017; cited from earlier work
[11] = first post-dosing hour (ZT13), 3 and 10 mg/kg i.p.
[12] = first hour, all doses 1–10 mg/kg s.c.
[13] = first post-dosing hour, all doses s.c.
[14] = second post-dosing hour, 10 mg/kg s.c.
[15] = first post-dosing hour (ZT13), all doses s.c.

CCNC(=O)N1CCC[C@H](NS(C)(=O)=O)[C@@H]1CO[C@H]1CC[C@@H](C(C)C)CC1 [ARN-776, (2R,3S)-N-ethyl-2-{[(cis-4-isopropylcyclohexyl)oxy]methyl}−3-[(methylsulfonyl)amino]piperidine-1-carboxamide]
Cmax ([1]; brain, ip): 13 ng/g
Tmax ([1]; brain, ip): 10 min
half-life ([1]; brain, ip): 38 min
AUC(0-t) ([1]; plasma, ip): 191 ng·h/mL
Cmax ([1]; plasma, ip): 326 ng/mL
Tmax ([1]; plasma, ip): 10 min
half-life ([1]; plasma, ip): 125 min
fraction unbound at 5 μM ([2]; mouse brain homogenate): 0.121
fraction unbound at 5 μM ([2]; mouse plasma): 0.176
Number of Wake bouts across the entire 6-h recording ([3]; 3 mg/kg (p = 0.03) and 10 mg/kg (p = 0.002) i.p.): significantly reduced the number of Wake bouts
Cataplexy bout duration ([3]; 3 mg/kg i.p., p = 0.046): modest effect
Cumulative time in Wake ([3]; 10 mg/kg i.p., post hoc p = 0.005): significant effects
Cumulative time in NREM sleep ([3]; 10 mg/kg i.p., post hoc p = 0.028): significant effects
Latency to REM sleep ([3]; 10 mg/kg i.p.): delayed REM sleep
NREM bout duration, post hoc test per dose ([3]; 1–10 mg/kg i.p.): did not identify any specific dose
REM bout duration, post hoc test per dose ([3]; 1–10 mg/kg i.p.): did not identify any specific dose
REM sleep rebound after early suppression ([3]; 1–10 mg/kg i.p.): rebound did not reach statistical significance
Percent time in Cataplexy across the 6-h recording ([3]; all 3 doses (1, 3, 10 mg/kg i.p.)): reduced Cataplexy across the 6-h period
Cumulative time in Cataplexy ([3]; all 3 doses i.p.): cumulative suppression of Cataplexy
Wake bout duration, treatment effect ([3]; all doses i.p.): significant treatment effects
REM/NREM ratio ([3]; i.p.): unchanged
Number of NREM bouts ([3]; first hour post-dosing, only middle and high doses i.p.): reduced the number of NREM bouts
Hourly amount of NREM sleep ([3]; first hour, 1–10 mg/kg i.p.): dose-related changes
Hourly amount of REM sleep ([3]; first hour, 1–10 mg/kg i.p.): dose-related changes
Hourly amount of Wake ([3]; first hour, 1–10 mg/kg i.p.): dose-related changes
Number of Wake bouts ([3]; first hour, 1–10 mg/kg i.p.): dose-related effect
Reduction in hourly Cataplexy levels ([3]; first hour, 1–10 mg/kg i.p.): did not reach statistical significance
Wake bout duration ([3]; all doses i.p.): increased Wake bout duration
Compensatory NREM sleep after increased wakefulness ([3]; i.p.): no compensatory increase in NREM sleep
Suppression of cumulative REM sleep ([3]; lower doses i.p.): limited to the first post-dosing hour
Number of REM bouts ([3]; only 10 mg/kg i.p.): reduced the number of REM bouts
Latency to NREM sleep ([3]; only 3 and 10 mg/kg i.p. (not 1 mg/kg)): delayed NREM
Number of Cataplexy bouts ([3]; only the two highest concentrations i.p.): effective during the first and later hours
Number of Wake bouts ([3]; second hour, only 10 mg/kg i.p.): reduced the number of Wake bouts
High gamma EEG power during Wake across the entire recording period ([4]; 10 mg/kg i.p., p = 0.04): significantly increased high gamma
Waking EEG low and high gamma power ([4]; ZT13, 3 mg/kg i.p.): significantly increased
NREM EEG alpha and high gamma power ([4]; ZT14, 10 mg/kg i.p.): significant reductions
NREM EEG high gamma power ([4]; ZT15, 10 mg/kg i.p.): reduction of high gamma continued into ZT15
Waking EEG power in alpha, low gamma and high gamma ([4]; first post-dosing hour, 10 mg/kg i.p.): significantly increased power in all three of these bands
Number of running bouts ([5]; 3 and 10 mg/kg i.p.): more running bouts
Gross motor activity ([5]; ZT15, highest dose i.p.): reduced gross motor activity
Gross motor activity [5, 11]: significantly increased motor activity
Running wheel activity [5, 11]: significantly increased running wheel activity
Subcutaneous temperature (Tsc) [5, 11]: significantly increased Tsc

COC(=O)N1CCC[C@H](NS(C)(=O)=O)[C@@H]1CO[C@H]1CC[C@@H](c2ccccc2)CC1 [TAK-925, Methyl (2R,3S)-3-[(methylsulfonyl)amino]-2-{[(cis-4-phenylcyclohexyl)oxy]methyl}piperidine-1-carboxylate]
Cmax ([1]; brain, sc): 20 ng/g
Tmax ([1]; brain, sc): 10 min
half-life ([1]; brain, sc): 53 min
AUC(0-t) ([1]; plasma, sc): 335 ng·h/mL
Cmax ([1]; plasma, sc): 160 ng/mL
Tmax ([1]; plasma, sc): 10 min
half-life ([1]; plasma, sc): 36 min
fraction unbound at 5 μM ([2]; mouse brain homogenate): 0.077
fraction unbound at 5 μM ([2]; mouse plasma): 0.107
Duration of the reduction of Wake bouts ([3]; 10 mg/kg s.c.): up to 3 h
Cumulative time in Cataplexy ([3]; 10 mg/kg s.c., p = 1.74 × 10^−4): suppression of Cataplexy
Latency to NREM sleep ([3]; 1, 3 and 10 mg/kg s.c.): delayed NREM sleep onset
Effects on arousal states (Wake, NREM, REM) across the 6-h recording ([3]; 1–10 mg/kg s.c.): transitory
NREM bout duration, post hoc test per dose ([3]; 1–10 mg/kg s.c.): did not identify any specific dose
REM bout duration, post hoc test per dose ([3]; 1–10 mg/kg s.c.): did not identify any specific dose
Latency to REM sleep ([3]; all doses (1, 3, 10 mg/kg s.c.)): delayed REM sleep
Wake bout duration, treatment effect ([3]; all doses s.c.): significant treatment effects
REM/NREM ratio ([3]; s.c.): unchanged
Hourly amount of Cataplexy [3, 12]: eliminated
Hourly amount of NREM sleep [3, 12]: eliminated
Hourly amount of REM sleep [3, 12]: eliminated
Hourly amount of Wake [3, 12]: caused continuous wakefulness
Wake bout duration ([3]; all doses s.c.): increased Wake bout duration
Number of bouts of Cataplexy [3, 13]: reduced the number of bouts
Number of bouts of NREM [3, 13]: reduced the number of bouts
Number of bouts of REM [3, 13]: reduced the number of bouts
Number of bouts of Wake [3, 13]: reduced the number of bouts
Number of Cataplexy bouts ([3]; first two hours, all doses s.c.): reduced the number of Cataplexy bouts
Compensatory NREM sleep after increased wakefulness ([3]; s.c.): no compensatory increase in NREM sleep
Number of Wake bouts across the entire 6-h recording ([3]; only 10 mg/kg s.c., p = 0.013): reduced the number of Wake bouts
Percent time in Cataplexy across the 6-h recording ([3]; only the highest dose (10 mg/kg s.c.)): reduced Cataplexy across the entire 6-h recording period
REM sleep rebound after early suppression ([3]; s.c., ZT16, 4 hours post-treatment): rebound that reached significance at ZT16
Cumulative time in REM sleep ([3]; s.c., first two hours after dosing, followed by a later rebound): significant suppression of REM sleep
Increase of Wake bout duration ([3]; second post-dosing hour (ZT14), highest dose s.c.): continued into the second post-dosing hour
Hourly amount of Cataplexy [3, 14]: reduction of Cataplexy continued into the second post-dosing hour
High gamma EEG power during Wake across the entire recording period ([4]; 10 mg/kg s.c., p = 0.02): significantly increased high gamma
Waking EEG high gamma power ([4]; ZT13, 1 mg/kg s.c.): significantly increased high gamma power
Waking EEG spectral power in alpha, low gamma and high gamma ([4]; ZT13, 3 and 10 mg/kg s.c.): significantly increased spectral power in all three bandwidths
NREM EEG delta power ([4]; ZT14, 1 mg/kg s.c.): increased NREM delta
NREM EEG spectral power ([4]; ZT14, 10 mg/kg s.c.): increased spectral power during ZT14 for all EEG bands except for low gamma
Waking EEG high gamma power, persistence of effect [4, 14]: continued into the second post-dosing hour
Number of running bouts ([5]; all doses s.c.): more running bouts
Running wheel activity ([5]; ZT17, 10 mg/kg s.c.): Reduced running wheel activity
Gross motor activity ([5]; ZT17, highest dose s.c.): reduced gross motor activity
Running wheel activity ([5]; ZT18, 10 mg/kg s.c.): increase at ZT18
Running wheel activity ([5]; first post-dosing hour (ZT13), 1 mg/kg s.c.): significantly increased running wheel activity
Gross motor activity [5, 15]: significantly increased motor activity
Subcutaneous temperature (Tsc) [5, 15]: significantly increased Tsc
Ability to maintain wakefulness [6]: improved individuals’ ability to maintain wakefulness
Tolerability [6]: well-tolerated
Wakefulness (wild-type mice): wake-promoting
Wakefulness [7]: but not in narcoleptic OX2R knockout (KO) mice

COc1ccc(-c2cccc(C(=O)N(C)C)c2)cc1S(=O)(=O)Nc1cccc(NCCNC(=O)c2ccccc2N(C)C)c1 [YNT-185]
Sleep onset REM periods (SOREMs) [8]: reduced sleep onset REM periods (SOREMs)
Sleep onset REM periods (SOREMs) [9]: but not in Hcrt receptor-deficient mice
Wakefulness [10]: promoted wakefulness

— PMC10356740 (Journal of sleep research, 2023)
